The list is not random: actives were taken first. Their share in the collection is about 2.6%.
ASAP1 GAP inh: inhibitors of human ASAP1 ArfGAP activity | inhibition, % at 16.5 µM | Q9ULH1 | 360,000 tested, 0.19% active | ASAP1-stimulated ARF1 GTP hydrolysis, GDP FP detection | AID 624377; in the data active = inhibition above about 25%;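 also: 0% = vehicle with enzyme and substrate and 100% = no enzyme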
PHOSPHO1 inh: inhibitors of human PHOSPHO1 phosphatase | Q8TCT1 | recombinant PHOSPHO1, absorbance phosphatase assay | inhibition, % at 13.3 µM | 290,000 tested, 1.1% active | AID 1565; in the data active = inhibition above about 60%
Target sequence (Q8TCT1 whole entry, looked up): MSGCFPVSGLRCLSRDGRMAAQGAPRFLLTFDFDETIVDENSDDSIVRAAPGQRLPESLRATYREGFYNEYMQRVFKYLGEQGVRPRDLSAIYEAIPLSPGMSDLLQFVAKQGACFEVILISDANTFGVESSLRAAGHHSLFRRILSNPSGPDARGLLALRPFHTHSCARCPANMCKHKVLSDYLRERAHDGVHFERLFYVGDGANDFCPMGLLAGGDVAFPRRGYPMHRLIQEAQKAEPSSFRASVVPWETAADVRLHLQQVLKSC
IMP-1 inh: blocks Pseudomonas aeruginosa IMP-1 metallo-beta-lactamase | purified IMP-1, nitrocefin hydrolysis, epi-absorbance fluorescence | inhibition, % at 5.6 µM | 290,000 tested, 0.45% active | AID 1556;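 active = inhibition above the mean plus 3 SD of all compounds in the same screening run, cut at about 4.5% in these data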;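 also: 0% = IMP-1 with DMSO and 100% = DMSO wells lacking enzyme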
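Material – recombinant IMP-1 enzyme, purified · Amount – IMP-1 0.2 nM before substrate addition · Medium – HEPES buffer pH 7.1 with ZnSO4 and Brij 35 · Timing – 25 °C, 15 min preincubation, 25 min reaction · Measured by – plate fluorescence quenching by hydrolysis product, ex 480/em 530 nm · Read-out – percent enzyme inhibition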
ARFGAP1 inhibitor: rat ARFGAP1 inhibition. 360,000 tested, 0.26% active. inhibition, % at 16.5 µM. Q62848. AID 651572. Arfgap1-stimulated ARF1 GTP hydrolysis, GDP FP detection;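 active = inhibition above a per-plate limit, mean inhibition of low control wells plus 3 SD, cut at about 25% in these data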;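 also: 0% = DMSO wells with enzyme and 100% = wells lacking Arfgap1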
Target sequence (Q62848 1-136 limits assumed): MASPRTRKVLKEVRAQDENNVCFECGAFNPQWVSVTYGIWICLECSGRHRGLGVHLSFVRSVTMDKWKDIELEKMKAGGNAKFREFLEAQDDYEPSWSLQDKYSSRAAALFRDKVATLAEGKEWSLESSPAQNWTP
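Assay system: purified rat His6-Arfgap1 residues 1-136 (GAP domain); Reagent: human Δ17 ARF1 bound to GTP; Dosing: 16.5 µM single point, 1.26% DMSO; Times: GTP hydrolysis reaction 2 h at 25 °C; Signal: FP, GDP Alexa 633 tracer displaced from anti-GDP antibody, 620/688 nm; Measure: % inhibition from polarization.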
Calb FLC: affects C. albicans growth with fluconazole; C. albicans CaCi-2 + fluconazole, Alamar Blue growth, 48 h; growth inhibition, % (no concentration beside the values); 300,000 tested, 0.57% active; AID 1979;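 active = growth inhibition above about 58% in most replicates, limit read from the data, passing the limit was not always enough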;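 also: all wells also contain fluconazole at 8 µg/ml as a sub-toxic cotreatment; 0% = median of DMSO wells and 100% = median of geldanamycin control wells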
VIM-2 inhibitor: blocks Pseudomonas aeruginosa VIM-2 metallo-beta-lactamase | AID 1527 | 290,000 tested, 0.89% active | inhibition, % at 5.6 µM | purified VIM-2, nitrocefin hydrolysis, epi-absorbance fluorescence;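 active = inhibition above the mean of all tested compounds plus 3 SD, cutoff set per screening run, cut at about 7.5% in these data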;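 also: red hydrolysis product quenches plate fluorescence so inhibitors raise well fluorescence; 0% = enzyme with DMSO and 100% = DMSO without enzyme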
Active calls of the source: *; nt = not tested or not shown.

SMILES	ASAP1 GAP inh	PHOSPHO1 inh	IMP-1 inh	ARFGAP1 inhibitor	Calb FLC	VIM-2 inhibitor
CCC(=O)Nc1nc2ccc3sc(C)nc3c2s1	0	64*	-3	8	0	6
Cc1ccc(NC2=CC(=O)C(=O)c3ccccc32)cc1	18	-4	-7	1	101*	-2
O=C(CSc1nc2ccccc2n1CC(=O)NCc1ccccc1)NCc1ccco1	4	69*	-4	-7	-5	-3
COC(=O)c1cccc2c([N+](=O)[O-])c(NC(C)=O)cc(C(=O)OC)c12	-9	nt	nt	-8	nt	nt
O=C(O)c1ccc(N2C(=O)CSC2=S)cc1	-2	nt	nt	-16	4	nt
O=C(OCCCOC(=O)c1cc[n+]([O-])cc1)c1cc[n+]([O-])cc1	2	62*	-3	-7	0	-6
COc1cccc(C2c3c(oc4ccc(F)cc4c3=O)C(=O)N2CCN2CCOCC2)c1OC (configuration not stated)	5	-26	0	-15	-3	8.1*
CCCCn1c(SCC(=O)c2ccc(O)c(O)c2)nc2ccsc2c1=O	nt	2	-3	nt	107*	1
O=C(/C=C/[C@H]1O[C@@H](n2ccc(=O)[nH]c2=O)[C@H](O)[C@@H]1O)NCc1ccco1	4	nt	nt	-4	nt	nt
Cc1ccc(-n2c(Cn3nc(C(F)F)cc3C(F)F)n[nH]c2=S)cc1	-8	100*	-5	1	0	-5
Cc1ccc(NC(=O)Cn2cncc2-c2ccc([N+](=O)[O-])cc2)cc1C	-8	39	12*	3	10	-2
O=c1oc2ccccc2c2oc3cc(O)c(O)cc3c12	-4	4	-3	-4	68	5
C/C(O)=c1/c(=O)nc2cccc3c2=c1c1ccccc1c3=O	2	40	4	4	4	10*
CC(C)c1ccc(N2C(=O)CC(Sc3ncn[nH]3)C2=O)cc1 (configuration not stated)	6	93*	-3	3	-1	-3
O=C(c1ccco1)N1CCN(c2ncnc3c(-c4ccccc4)nsc23)CC1	10	8	-3	0	89*	-2
COc1ccc(Nc2nc(-c3cccs3)cs2)c(OC)c1	3	80*	-2	1	19	-1
c1cncc(Oc2ccc(NCCc3c[nH]c4ccccc34)cc2)c1	10	nt	nt	-9	nt	nt
CCc1cccc(C)c1NC(=S)NCc1ccc2c(c1)cc(C)n2C	11	-6	-3	5	124*	-2
COc1ccc(CCN(C)C(=O)Cc2ccc(-c3ccccc3)cc2)cc1OC	-16	6	8.5*	4	4	-2
COC(=O)c1ccccc1N=C(SC)N(C)C	7	94*	-5	7	-4	-1
C=CCc1cc(Cl)ccc1OCCOCCNC(C)(C)C	6	63*	-3	4	-66	-1
COc1ccccc1N1CCN(CCN2C(=O)CC(=C3c4ccccc4-c4ccccc43)C2=O)CC1	nt	nt	0	nt	9	-2
O=C(O)[C@H](Cc1ccccc1)NC(=O)[C@H]1O[C@@H](n2ccc(=O)[nH]c2=O)[C@H](O)[C@@H]1O	-17	nt	nt	-8	nt	nt
COc1ccc(NC(=O)COc2cccc3c2CCN(Cc2cccnc2)C3=O)cc1	8	18	-1	-5	0	0
C[C@@H]1CN(c2ccc(N3CCNC[C@H]3C)cc2C#N)CCN1Cc1ccccc1	13	nt	nt	1	nt	nt
SMILES	ASAP1 GAP inh	PHOSPHO1 inh	IMP-1 inh	ARFGAP1 inhibitor	Calb FLC	VIM-2 inhibitor
Cn1c2ccccc2c2nnc(SCC(N)=O)nc21	2	28	-3	2	-3	8.0*
CC(=O)Nc1cccc(-c2csc(Nc3ncccn3)n2)c1	0	28	-4	-4	-6	-2
CC(C)CNc1ccc2c(c1)OC[C@H](C)NS2(=O)=O	3	nt	nt	5	nt	nt
NC(=S)N/N=C/c1ccc(-c2ccccc2)o1	8	-25	-2	-3	9	-3
CN1C2C=CC(=O)C1C1C(=O)N(c3ccccc3)C(=O)C12 (configuration not stated)	0	nt	nt	-15	nt	nt
Cc1nc(NCc2cccnc2)c2c3c(sc2n1)CC(C)CC3 (configuration not stated)	8	-6	-1	8	-30	9.9*
O=C(Nc1nnc(COc2ccc(F)cc2)s1)c1cccs1	13	38	-8	0	14	-3
CC1(C)CC(=O)C=C(c2ccc(-c3cnc4ccccc4c3)cc2)C1=O	-3	nt	nt	15	nt	nt
